Test results published in ChEMBL document CHEMBL1153386, “Allopregnanolone (3alpha-hydroxy-5alpha-pregnan-20-one) derivatives with a polar chain in position 16alpha: synthesis and activity” (J Med Chem, 2009).

Key:
[1] = Displacement of [35S]TBPS from Wistar rat brain GABAA receptor
Outline: (§1)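 Whole-brain membranes from adult male Wistar rats, resuspended in 20 mM KH2PO4/200 mM KCl, pH 7.4. Incubated 60 min at 37 °C with 2 nM [35S]TBPS, 1 µM GABA and steroid at 1 nM–10 µM. Nonspecific binding defined with 200 µM picrotoxinin. Binding expressed as % of DMSO control samples.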

Rattus norvegicus [2] = species on record: Rattus norvegicus; experiment: Displacement of [35S]TBPS from Wistar rat brain GABAA receptor relative to control; outline: as §1
Rattus norvegicus [3] = species on record: Rattus norvegicus; experiment: Displacement of [35S]TBPS from Wistar rat brain GABAA receptor at 100 nM relative to control; outline: as §1

Row | Structure (SMILES) | IC50 [1] [nM] | Imax (Rattus norvegicus [2]) [%] | inhibition (Rattus norvegicus [3]) [%]
1 | CC(=O)[C@H]1[C@H](CC(=O)O)C[C@H]2[C@@H]3CC[C@H]4C[C@H](O)CC[C@]4(C)[C@H]3CC[C@@]21C | 40 | 19 | –
2 | CC(=O)[C@H]1[C@H](C(CO)CO)C[C@H]2[C@@H]3CC[C@H]4C[C@H](O)CC[C@]4(C)[C@H]3CC[C@@]21C | – | – | < 15
3 | CC(=O)[C@H]1[C@H](OCCO)C[C@H]2[C@@H]3CC[C@H]4C[C@H](O)CC[C@]4(C)[C@H]3CC[C@@]21C | – | – | < 15
4 | CC(=O)[C@H]1[C@H](OCC(O)CO)C[C@H]2[C@@H]3CC[C@H]4C[C@H](O)CC[C@]4(C)[C@H]3CC[C@@]21C (stereo partly drawn) | – | – | < 15
5 | CC(=O)[C@H]1[C@H](CCOC(N)=O)C[C@H]2[C@@H]3CC[C@H]4C[C@H](O)CC[C@]4(C)[C@H]3CC[C@@]21C | 750 | 61 | –
6 | NC(=O)OCC(COC(N)=O)c1ccccc1 [FELBAMATE] | 95 | 18 | –
7 | CC(=O)[C@H]1[C@H](C(COC(N)=O)COC(N)=O)C[C@H]2[C@@H]3CC[C@H]4C[C@H](O)CC[C@]4(C)[C@H]3CC[C@@]21C | 86 | 26 | –
8 | CC(=O)[C@H]1CC[C@H]2[C@@H]3CC[C@H]4C[C@H](O)CC[C@]4(C)[C@H]3CC[C@]12C [BREXANOLONE] | 80 | 79 | –
9 | CC(=O)[C@H]1[C@H](OCCOCCO)C[C@H]2[C@@H]3CC[C@H]4C[C@H](O)CC[C@]4(C)[C@H]3CC[C@@]21C | – | – | < 15
10 | CC(=O)[C@H]1[C@H](CC#N)C[C@H]2[C@@H]3CC[C@H]4C[C@H](O)CC[C@]4(C)[C@H]3CC[C@@]21C | – | – | < 15
11 | CC(=O)[C@H]1[C@H](CC(N)=O)C[C@H]2[C@@H]3CC[C@H]4C[C@H](O)CC[C@]4(C)[C@H]3CC[C@@]21C | – | – | < 15
12 | CC(=O)[C@H]1[C@H](CCOC(N)=O)C[C@H]2[C@@H]3CC[C@H]4C[C@H](OC(N)=O)CC[C@]4(C)[C@H]3CC[C@@]21C | 300 | 59 | –
